Results as given in ChEMBL document CHEMBL4020742, “Design and optimization of purine derivatives as in vivo active PDE10A inhibitors” (Bioorg Med Chem, 2017).
Calls of active or inactive are those of the source. The calls are words filed in the database; no cut-off is given here.

Target: T1, CYP3A4 (Homo sapiens, UniProt P08684)
Test: Inhibition of CYP3A4 in human microsomes at 10 uM using midazolam as substrate preincubated for 5 mins followed by NADPH addition measured 20 mins relative to control
Type: ADME
Conditions: human microsomes, probe midazolam, read-out: TDI
In short: (§1)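 Pooled human microsomes (0.2 mg/mL) in 100 mM phosphate pH 7.4 with a probe cocktail: midazolam 10 µM, dextromethorphan 10 µM, diclofenac 20 µM, phenacetin 100 µM, mephenytoin 100 µM. Test compound was 10 µM; organic solvent was under 1%. After 5 min preincubation at 37 °C, 1 mmol/L NADPH was added and the reaction ran 20 min, keeping substrate conversion below 20%. Metabolite formation was expressed relative to PBS control.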

T1 sequence (P08684 whole entry): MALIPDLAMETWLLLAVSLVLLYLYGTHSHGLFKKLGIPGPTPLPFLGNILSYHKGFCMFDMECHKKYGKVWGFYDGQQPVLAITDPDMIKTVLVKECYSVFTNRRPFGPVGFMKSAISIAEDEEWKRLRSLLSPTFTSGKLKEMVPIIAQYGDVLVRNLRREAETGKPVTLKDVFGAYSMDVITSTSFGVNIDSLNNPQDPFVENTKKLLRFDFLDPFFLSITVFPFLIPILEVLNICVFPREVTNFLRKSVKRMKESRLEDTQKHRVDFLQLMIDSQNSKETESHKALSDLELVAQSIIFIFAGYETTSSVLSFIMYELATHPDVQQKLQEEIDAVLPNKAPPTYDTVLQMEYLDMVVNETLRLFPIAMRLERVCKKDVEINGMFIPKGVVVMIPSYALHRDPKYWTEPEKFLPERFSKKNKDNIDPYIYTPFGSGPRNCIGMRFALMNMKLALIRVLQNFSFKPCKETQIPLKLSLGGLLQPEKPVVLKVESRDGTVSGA

inhibition at 20 min, 10 µM | SMILES
9% | Cc1nc2c(N3CCOCC3)ncnc2n1Cc1ccc(-c2ccccc2Cl)cc1
40% | Cc1nc2c(N3CCOCC3)ncnc2n1Cc1ccc(-c2cnn(C)c2)cc1
12% | Cc1cc(-c2ccc(Cn3c(C)nc4c(N5CCOCC5)ncnc43)cc2)ccn1

Target: T2, cAMP and cAMP-inhibited cGMP 3',5'-cyclic phosphodiesterase 10A (Homo sapiens, UniProt Q9Y233)
Test: (§2) Inhibition of recombinant human N-terminal GST-tagged PDE10A1 (2 to 789 residues) expressed in baculovirus infected Sf9 cells at 5 uM using fluorescein-labeled cAMP as substrate preincubated for 15 mins followed by substrate addition measured after 30 mins by IMAP fluorescence polarization assay relative to control
Conditions: not given
In short: (§3)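 Recombinant PDE4A1A, PDE2A1 or PDE10A1 was incubated with compound (1% DMSO, duplicate) for 15 min at RT. Fluorescein-cAMP was then added for 30 min at RT, and the reaction was stopped with IMAP binding reagent (1 h, dark). FP was read at Ex485/Em535. Inhibition was set against no-enzyme and DMSO controls. IC50 came from a four-parameter logistic fit; values are the mean of at least two measurements.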

T2 sequence (Q9Y233 whole entry, the tested form may be a part): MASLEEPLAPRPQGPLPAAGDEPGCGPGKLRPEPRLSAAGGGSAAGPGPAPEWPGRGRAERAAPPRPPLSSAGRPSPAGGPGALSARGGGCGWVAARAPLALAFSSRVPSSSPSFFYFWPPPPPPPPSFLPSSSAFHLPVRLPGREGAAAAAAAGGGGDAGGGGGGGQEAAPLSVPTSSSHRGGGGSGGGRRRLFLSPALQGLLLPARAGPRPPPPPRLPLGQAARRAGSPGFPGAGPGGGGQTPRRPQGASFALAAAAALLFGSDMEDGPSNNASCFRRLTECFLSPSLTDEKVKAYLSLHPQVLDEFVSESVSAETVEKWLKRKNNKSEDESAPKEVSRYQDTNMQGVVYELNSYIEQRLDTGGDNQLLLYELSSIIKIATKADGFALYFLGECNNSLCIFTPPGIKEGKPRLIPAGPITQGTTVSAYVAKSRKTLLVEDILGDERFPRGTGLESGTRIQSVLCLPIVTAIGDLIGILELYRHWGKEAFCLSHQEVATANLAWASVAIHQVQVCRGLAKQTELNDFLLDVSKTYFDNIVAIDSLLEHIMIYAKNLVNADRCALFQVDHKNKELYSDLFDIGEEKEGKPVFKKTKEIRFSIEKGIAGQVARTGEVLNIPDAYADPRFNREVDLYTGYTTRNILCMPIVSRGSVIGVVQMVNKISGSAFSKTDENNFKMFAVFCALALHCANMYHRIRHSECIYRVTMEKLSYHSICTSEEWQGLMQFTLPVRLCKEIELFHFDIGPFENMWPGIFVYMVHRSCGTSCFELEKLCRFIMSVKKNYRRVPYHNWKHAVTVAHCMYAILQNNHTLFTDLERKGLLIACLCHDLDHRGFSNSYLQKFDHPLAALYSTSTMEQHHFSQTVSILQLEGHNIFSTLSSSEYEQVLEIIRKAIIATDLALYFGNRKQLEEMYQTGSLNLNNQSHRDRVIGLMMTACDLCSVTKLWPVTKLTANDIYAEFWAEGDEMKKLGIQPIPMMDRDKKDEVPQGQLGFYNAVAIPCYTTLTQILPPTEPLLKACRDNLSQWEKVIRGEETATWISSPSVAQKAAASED

inhibition | SMILES
98% | Cc1nc2c(N3CCOCC3)ncnc2n1Cc1ccc(-c2ccccc2Cl)cc1
96% | Cc1nc2c(N3CCOCC3)ncnc2n1Cc1ccc(-c2cnn(C)c2)cc1
98% | Cc1cc(-c2ccc(Cn3c(C)nc4c(N5CCOCC5)ncnc43)cc2)ccn1

Test system: Rattus norvegicus
Test: Antipsychotic activity in Sprague-Dawley rat assessed as inhibition of PCP-induced hyperlocomotion at 50 mg/kg, po pretreated for 30 mins followed by PCP addition measured after 5 mins for 1.5 hrs by open field test
Type: functional, organism-based
Conditions: not given
In short: (§4)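 Male SD rats (200-250 g), acclimated at least 1 week. Drug was given p.o. in sterile saline with 0.5% Tween 80 and 0.2% CMC-sodium, 30 min before PCP 5 mg/kg i.p. Rats were placed in a 40×40×45 cm open-field arena 5 min after PCP and video-tracked for 90 min. Read-out was total distance travelled, reported as mean ± SEM.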

SMILES | inhibition
Cc1nc2c(N3CCOCC3)ncnc2n1Cc1ccc(-c2ccccc2Cl)cc1 | inactive

Target: T3, CYP1A2 (Homo sapiens, UniProt P05177)
T3 sequence (P05177 whole entry): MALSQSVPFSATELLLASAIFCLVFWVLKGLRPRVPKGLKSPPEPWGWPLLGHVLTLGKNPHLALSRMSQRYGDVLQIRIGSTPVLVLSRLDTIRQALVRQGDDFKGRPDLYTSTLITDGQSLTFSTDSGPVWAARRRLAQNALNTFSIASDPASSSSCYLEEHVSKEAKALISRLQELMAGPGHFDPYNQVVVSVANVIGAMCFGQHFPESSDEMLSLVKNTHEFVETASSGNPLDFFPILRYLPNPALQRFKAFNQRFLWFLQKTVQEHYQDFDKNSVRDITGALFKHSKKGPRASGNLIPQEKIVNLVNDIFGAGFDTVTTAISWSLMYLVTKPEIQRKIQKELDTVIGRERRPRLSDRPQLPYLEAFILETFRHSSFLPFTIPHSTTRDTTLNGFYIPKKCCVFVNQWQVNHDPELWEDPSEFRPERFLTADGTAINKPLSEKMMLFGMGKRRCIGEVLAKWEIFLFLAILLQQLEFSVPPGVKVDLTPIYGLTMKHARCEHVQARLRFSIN
Test: Inhibition of CYP1A2 in human microsomes at 10 uM using phenacetin as substrate preincubated for 5 mins followed by NADPH addition measured 20 mins relative to control
Type: ADME
Conditions: probe phenacetin, read-out: TDI
In short: as §1

inhibition at 20 min, 10 µM | SMILES
15% | Cc1nc2c(N3CCOCC3)ncnc2n1Cc1ccc(-c2ccccc2Cl)cc1
21% | Cc1nc2c(N3CCOCC3)ncnc2n1Cc1ccc(-c2cnn(C)c2)cc1
34% | Cc1cc(-c2ccc(Cn3c(C)nc4c(N5CCOCC5)ncnc43)cc2)ccn1

Target: Cytochrome P450 2D6 (Homo sapiens, UniProt P10635)
Test: (§5) […] of CYP2D6 in human microsomes at 10 uM using dextromethorphan as substrate preincubated for 5 mins followed by NADPH addition measured 20 mins relative to control
Type: ADME
Conditions: microsomes, 20 min, 10 µM

Cytochrome P450 2D6, sequence (P10635 whole entry): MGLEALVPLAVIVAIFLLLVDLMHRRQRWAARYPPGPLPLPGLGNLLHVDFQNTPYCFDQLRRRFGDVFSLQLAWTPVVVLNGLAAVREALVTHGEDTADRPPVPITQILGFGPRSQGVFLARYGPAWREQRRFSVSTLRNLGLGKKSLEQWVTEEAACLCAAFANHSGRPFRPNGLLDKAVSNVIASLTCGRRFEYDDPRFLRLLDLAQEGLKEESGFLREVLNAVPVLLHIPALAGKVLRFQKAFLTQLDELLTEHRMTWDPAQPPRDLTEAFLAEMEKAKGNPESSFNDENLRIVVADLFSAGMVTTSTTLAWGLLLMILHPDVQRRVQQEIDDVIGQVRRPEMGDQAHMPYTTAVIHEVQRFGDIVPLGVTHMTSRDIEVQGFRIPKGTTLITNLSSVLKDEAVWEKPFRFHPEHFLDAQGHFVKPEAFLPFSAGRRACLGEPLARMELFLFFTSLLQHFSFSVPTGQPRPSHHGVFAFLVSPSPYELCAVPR

TDI | SMILES
Not Active | Cc1nc2c(N3CCOCC3)ncnc2n1Cc1ccc(-c2ccccc2Cl)cc1

Target: T4, CYP2D6 (Homo sapiens, UniProt P10635)
Test: as §5
Type: ADME
Conditions: human microsomes, probe dextromethorphan, read-out: TDI

T4 sequence (P10635 whole entry): as above

inhibition at 20 min, 10 µM | SMILES
20% | Cc1nc2c(N3CCOCC3)ncnc2n1Cc1ccc(-c2cnn(C)c2)cc1
60% | Cc1cc(-c2ccc(Cn3c(C)nc4c(N5CCOCC5)ncnc43)cc2)ccn1

Test system: Rattus norvegicus
Test: Antipsychotic activity in Sprague-Dawley rat assessed as inhibition of PCP-induced hyperlocomotion at 10 mg/kg, po pretreated for 30 mins followed by PCP addition measured after 5 mins for 1.5 hrs by open field test
Type: functional, organism-based
Conditions: not given
In short: as §4

SMILES | inhibition
Cc1nc2c(N3CCOCC3)ncnc2n1Cc1ccc(-c2ccccc2Cl)cc1 | Active

Test system: not listed separately
Test: Half life in human liver microsomes at 1 uM preincubated for 5 mins followed by NADPH addition measured up to 30 mins by LC-MS/MS analysis
Type: ADME, microsome
Conditions: not given
In short: (§6)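 Liver microsomes (0.5 mg/mL) plus 1 µM compound were preincubated 5 min at 37 °C in 0.1 M phosphate buffer pH 7.4 containing EDTA and MgCl₂. NADPH started the reaction. Samples at 0, 5, 10 and 30 min were quenched with cold acetonitrile containing tinidazole internal standard and centrifuged. Parent remaining was quantified by LC/MS/MS.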

half-life at 1 µM | SMILES
43.3 min | Cc1nc2c(N3CCOCC3)ncnc2n1Cc1ccc(-c2ccccc2Cl)cc1
231 min | Cc1nc2c(N3CCOCC3)ncnc2n1Cc1ccc(-c2cnn(C)c2)cc1
18.2 min | Cc1cc(-c2ccc(Cn3c(C)nc4c(N5CCOCC5)ncnc43)cc2)ccn1

Target: T5, CYP2C9 (Homo sapiens, UniProt P11712)
Test: […] of CYP2C9 in human microsomes at 10 uM using diclofenac as substrate preincubated for 5 mins followed by NADPH addition measured 20 mins relative to control
Type: ADME
Conditions: human microsomes, probe diclofenac, read-out: TDI

T5 sequence (P11712 whole entry): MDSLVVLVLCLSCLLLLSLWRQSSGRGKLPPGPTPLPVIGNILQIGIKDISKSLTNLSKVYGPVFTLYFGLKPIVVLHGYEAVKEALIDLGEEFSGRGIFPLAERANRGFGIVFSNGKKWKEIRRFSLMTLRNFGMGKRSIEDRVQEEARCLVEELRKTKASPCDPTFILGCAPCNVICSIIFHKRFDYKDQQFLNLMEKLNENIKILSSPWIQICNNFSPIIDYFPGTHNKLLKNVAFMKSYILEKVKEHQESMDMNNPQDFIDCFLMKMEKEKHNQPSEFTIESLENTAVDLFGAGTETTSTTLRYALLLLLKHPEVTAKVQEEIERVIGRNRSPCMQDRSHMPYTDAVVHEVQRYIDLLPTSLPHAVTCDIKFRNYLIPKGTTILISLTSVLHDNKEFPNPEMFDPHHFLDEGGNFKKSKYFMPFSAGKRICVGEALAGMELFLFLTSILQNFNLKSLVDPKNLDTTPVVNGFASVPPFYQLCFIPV

inhibition at 20 min, 10 µM | SMILES
10% | Cc1nc2c(N3CCOCC3)ncnc2n1Cc1ccc(-c2ccccc2Cl)cc1
40% | Cc1nc2c(N3CCOCC3)ncnc2n1Cc1ccc(-c2cnn(C)c2)cc1
10% | Cc1cc(-c2ccc(Cn3c(C)nc4c(N5CCOCC5)ncnc43)cc2)ccn1

Target: T2, cAMP and cAMP-inhibited cGMP 3',5'-cyclic phosphodiesterase 10A
Test: Inhibition of recombinant human N-terminal GST-tagged PDE10A1 (2 to 789 residues) expressed in baculovirus infected Sf9 cells using fluorescein-labeled cAMP as substrate preincubated for 15 mins followed by substrate addition measured after 30 mins by IMAP fluorescence polarization assay
Conditions: not given
In short: as §3

IC50 | SMILES
38 nM | Cc1nc2c(N3CCOCC3)ncnc2n1Cc1ccc(-c2ccccc2Cl)cc1
68 nM | Cc1nc2c(N3CCOCC3)ncnc2n1Cc1ccc(-c2cnn(C)c2)cc1
56 nM | Cc1cc(-c2ccc(Cn3c(C)nc4c(N5CCOCC5)ncnc43)cc2)ccn1

Target: T1, CYP3A4
Test: (§7) Time-dependent inhibition of CYP3A4 in human microsomes at 10 uM using midazolam as substrate preincubated for 5 mins followed by NADPH addition measured 20 mins relative to control
Type: ADME
Conditions: human microsomes, probe midazolam, read-out: TDI

inhibition at 20 min, 10 µM | SMILES
50% | Cc1nc2c(N3CCOCC3)ncnc2n1Cc1ccc(-c2ccccc2Cl)cc1

Target: Cytochrome P450 3A4 (Homo sapiens, UniProt P08684)
Test: as §7
Type: ADME
Conditions: microsomes, 20 min, 10 µM

Cytochrome P450 3A4, sequence (P08684 whole entry): as the sequence (P08684 whole entry) above

TDI | SMILES
Not Active | Cc1nc2c(N3CCOCC3)ncnc2n1Cc1ccc(-c2cnn(C)c2)cc1
Not Active | Cc1cc(-c2ccc(Cn3c(C)nc4c(N5CCOCC5)ncnc43)cc2)ccn1

Test system: Rattus norvegicus
Test: Antipsychotic activity in Sprague-Dawley rat assessed as inhibition of PCP-induced prepulse inhibition deficit at 50 mg/kg, po pretreated for 30 mins followed by PCP addition measured after 5 mins to 10 mins
Type: functional, organism-based
Conditions: not given
In short: (§8)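 Male SD rats (200-250 g) were dosed p.o. in saline with 0.5% Tween 80 and 0.2% CMC-sodium, 30 min before PCP 5 mg/kg i.p. Acoustic startle PPI was tested in startle chambers 5-10 min after PCP. Startle magnitude was the mean of pulse-alone trials. n = 11-16 per group; mean ± SEM; ANOVA with post hoc tests.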

SMILES | inhibition
Cc1nc2c(N3CCOCC3)ncnc2n1Cc1ccc(-c2ccccc2Cl)cc1 | inactive

Target: T5, CYP2C9
Test: Inhibition of CYP2C9 in human microsomes at 10 uM using diclofenac as substrate preincubated for 5 mins followed by NADPH addition measured 20 mins relative to control
Type: ADME
Conditions: human microsomes, probe diclofenac, read-out: TDI
In short: as §1

inhibition at 20 min, 10 µM | SMILES
52% | Cc1nc2c(N3CCOCC3)ncnc2n1Cc1ccc(-c2ccccc2Cl)cc1
10% | Cc1nc2c(N3CCOCC3)ncnc2n1Cc1ccc(-c2cnn(C)c2)cc1
18% | Cc1cc(-c2ccc(Cn3c(C)nc4c(N5CCOCC5)ncnc43)cc2)ccn1

Target: T6, CYP2C19 (Homo sapiens, UniProt P33261)
Test: (§9) […] of CYP2C19 in human microsomes at 10 uM using mephenytoin as substrate preincubated for 5 mins followed by NADPH addition measured 20 mins relative to control
Type: ADME
Conditions: human microsomes, probe mephenytoin, read-out: TDI

T6 sequence (P33261 whole entry): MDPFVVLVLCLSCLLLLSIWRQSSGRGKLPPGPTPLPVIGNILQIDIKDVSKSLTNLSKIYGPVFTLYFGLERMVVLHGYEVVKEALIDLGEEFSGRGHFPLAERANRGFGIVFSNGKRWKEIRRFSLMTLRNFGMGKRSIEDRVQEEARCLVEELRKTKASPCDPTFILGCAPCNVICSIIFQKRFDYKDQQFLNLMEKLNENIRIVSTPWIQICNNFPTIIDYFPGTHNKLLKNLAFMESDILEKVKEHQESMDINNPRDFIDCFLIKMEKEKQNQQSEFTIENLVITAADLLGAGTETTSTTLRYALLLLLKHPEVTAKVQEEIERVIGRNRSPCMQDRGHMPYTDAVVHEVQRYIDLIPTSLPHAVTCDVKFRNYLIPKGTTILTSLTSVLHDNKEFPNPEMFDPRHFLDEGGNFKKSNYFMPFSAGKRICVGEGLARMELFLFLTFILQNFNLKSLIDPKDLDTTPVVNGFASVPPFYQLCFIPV

inhibition at 20 min, 10 µM | SMILES
80% | Cc1nc2c(N3CCOCC3)ncnc2n1Cc1ccc(-c2cnn(C)c2)cc1
70% | Cc1cc(-c2ccc(Cn3c(C)nc4c(N5CCOCC5)ncnc43)cc2)ccn1

Target: Cytochrome P450 2C19 (Homo sapiens, UniProt P33261)
Test: as §9
Type: ADME
Conditions: microsomes, 20 min, 10 µM

Cytochrome P450 2C19, sequence (P33261 whole entry): as above

TDI | SMILES
Not Active | Cc1nc2c(N3CCOCC3)ncnc2n1Cc1ccc(-c2ccccc2Cl)cc1

Target: T6, CYP2C19
Test: Inhibition of CYP2C19 in human microsomes at 10 uM using mephenytoin as substrate preincubated for 5 mins followed by NADPH addition measured 20 mins relative to control
Type: ADME
Conditions: human microsomes, probe mephenytoin, read-out: TDI
In short: as §1

inhibition at 20 min, 10 µM | SMILES
65% | Cc1nc2c(N3CCOCC3)ncnc2n1Cc1ccc(-c2ccccc2Cl)cc1
22% | Cc1nc2c(N3CCOCC3)ncnc2n1Cc1ccc(-c2cnn(C)c2)cc1
21% | Cc1cc(-c2ccc(Cn3c(C)nc4c(N5CCOCC5)ncnc43)cc2)ccn1

Test system: not listed separately
Test: Half life in mouse liver microsomes at 1 uM preincubated for 5 mins followed by NADPH addition measured up to 30 mins by LC-MS/MS analysis
Type: ADME, microsome
Conditions: not given
In short: as §6

half-life at 1 µM | SMILES
17.8 min | Cc1nc2c(N3CCOCC3)ncnc2n1Cc1ccc(-c2ccccc2Cl)cc1
99 min | Cc1nc2c(N3CCOCC3)ncnc2n1Cc1ccc(-c2cnn(C)c2)cc1
23.9 min | Cc1cc(-c2ccc(Cn3c(C)nc4c(N5CCOCC5)ncnc43)cc2)ccn1

Target: T4, CYP2D6
Test: Inhibition of CYP2D6 in human microsomes at 10 uM using dextromethorphan as substrate preincubated for 5 mins followed by NADPH addition measured 20 mins relative to control
Type: ADME
Conditions: human microsomes, probe dextromethorphan, read-out: TDI
In short: as §1

inhibition at 20 min, 10 µM | SMILES
22% | Cc1nc2c(N3CCOCC3)ncnc2n1Cc1ccc(-c2ccccc2Cl)cc1
7% | Cc1nc2c(N3CCOCC3)ncnc2n1Cc1ccc(-c2cnn(C)c2)cc1
6% | Cc1cc(-c2ccc(Cn3c(C)nc4c(N5CCOCC5)ncnc43)cc2)ccn1

Target: PDE2A1 (Homo sapiens, UniProt O00408)
Test: as §2, with “N-terminal FLAG-tagged PDE2A1” for “N-terminal GST-tagged PDE10A1”, “to 941” for “to 789”, “at 1” for “at 5”
Conditions: probe fluorescein-labeled cAMP
In short: as §3

PDE2A1, sequence (O00408 whole entry): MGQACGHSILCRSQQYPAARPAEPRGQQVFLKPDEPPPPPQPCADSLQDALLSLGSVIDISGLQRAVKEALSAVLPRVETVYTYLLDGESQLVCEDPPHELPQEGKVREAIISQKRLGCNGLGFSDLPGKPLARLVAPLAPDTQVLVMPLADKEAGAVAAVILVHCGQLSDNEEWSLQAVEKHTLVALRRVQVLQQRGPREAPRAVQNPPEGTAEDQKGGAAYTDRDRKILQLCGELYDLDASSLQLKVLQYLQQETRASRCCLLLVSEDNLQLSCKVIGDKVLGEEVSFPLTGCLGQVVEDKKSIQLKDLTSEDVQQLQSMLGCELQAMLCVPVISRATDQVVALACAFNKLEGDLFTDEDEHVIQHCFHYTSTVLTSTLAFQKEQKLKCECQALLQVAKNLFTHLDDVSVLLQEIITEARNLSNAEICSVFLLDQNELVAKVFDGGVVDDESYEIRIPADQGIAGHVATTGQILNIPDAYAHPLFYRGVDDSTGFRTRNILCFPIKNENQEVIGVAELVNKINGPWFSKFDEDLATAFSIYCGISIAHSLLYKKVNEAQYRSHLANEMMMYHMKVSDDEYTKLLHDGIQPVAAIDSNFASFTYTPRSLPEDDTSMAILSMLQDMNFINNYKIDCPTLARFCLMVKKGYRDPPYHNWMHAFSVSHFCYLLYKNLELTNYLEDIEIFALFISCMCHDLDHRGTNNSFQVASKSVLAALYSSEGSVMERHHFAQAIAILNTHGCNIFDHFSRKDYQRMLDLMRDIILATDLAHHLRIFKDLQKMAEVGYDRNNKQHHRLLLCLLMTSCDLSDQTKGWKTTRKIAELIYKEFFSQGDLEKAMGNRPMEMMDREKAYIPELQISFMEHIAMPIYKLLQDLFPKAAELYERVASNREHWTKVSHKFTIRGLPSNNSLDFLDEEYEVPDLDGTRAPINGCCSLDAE

inhibition at 0.5 h, 1 µM | SMILES
29% | Cc1nc2c(N3CCOCC3)ncnc2n1Cc1ccc(-c2ccccc2Cl)cc1

Target: T3, CYP1A2
Test: (§10) Time-dependent inhibition of CYP1A2 in human microsomes at 10 uM using phenacetin as substrate preincubated for 5 mins followed by NADPH addition measured 20 mins relative to control
Type: ADME
Conditions: human microsomes, probe phenacetin, read-out: TDI

inhibition at 20 min, 10 µM | SMILES
30% | Cc1cc(-c2ccc(Cn3c(C)nc4c(N5CCOCC5)ncnc43)cc2)ccn1

Target: T7, Cytochrome P450 1A2 (Homo sapiens, UniProt P05177)
T7 sequence (P05177 whole entry): T3 sequence (P05177 whole entry)
Test: as §10
Type: ADME
Conditions: microsomes, 20 min, 10 µM

TDI | SMILES
Not Active | Cc1nc2c(N3CCOCC3)ncnc2n1Cc1ccc(-c2ccccc2Cl)cc1
Not Active | Cc1nc2c(N3CCOCC3)ncnc2n1Cc1ccc(-c2cnn(C)c2)cc1

Test system: Rattus norvegicus
Test: Antipsychotic activity in Sprague-Dawley rat assessed as inhibition of PCP-induced prepulse inhibition deficit at 10 mg/kg, po pretreated for 30 mins followed by PCP addition measured after 5 mins to 10 mins
Type: functional, organism-based
Conditions: not given
In short: as §8

SMILES | inhibition
Cc1nc2c(N3CCOCC3)ncnc2n1Cc1ccc(-c2ccccc2Cl)cc1 | inactive
